# Experimental data from ChEMBL document CHEMBL2034979, “Design, synthesis and antiviral activity of novel quinazolinones” (Eur J Med Chem, 2012).
# Tested on: not listed separately
# Experiment: Cytotoxicity against human TZM-bl cells at 10 uM after 48 hrs by MTT assay
# Assay type: cell-based
# Conditions: not given
# Outline: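 TZM-bl cells plated and held 18 h at 37 °C, then exposed to compounds for 48 h. MTT (5 mg/mL stock, 20 µL per well) added and incubated 3 h at 37 °C. Plates shaken 10 min at room temperature. OD550 read against a 690 nm reference. Single test concentration of 10 µM.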
row,Structure (SMILES),Activity
1,COc1c(C(=O)NCc2ccc(F)cc2)ccc2c1C(=O)N(C)C(Cc1ccc(F)cc1)N2 (centres undefined),Non-toxic
2,COc1c(C(=O)NCc2ccc(F)cc2)ccc2nc(-c3ccc([N+](=O)[O-])cc3)n(C)c(=O)c12,Non-toxic
3,COc1c(C(=O)NCc2ccc(F)cc2)ccc2nc(Cc3ccc(F)cc3)n(C)c(=O)c12,Non-toxic
4,CCCCc1nc2ccc(C(=O)NCc3ccc(F)cc3)c(OC)c2c(=O)n1C,Non-toxic
5,CCCCc1nc2ccc(C(=O)NCc3ccc(F)cc3)c(O)c2c(=O)n1C,Non-toxic
6,COc1c(C(=O)NCc2ccc(F)cc2)ccc2nc(Cc3ccc([N+](=O)[O-])cc3)n(C)c(=O)c12,Non-toxic
7,Cn1c(-c2ccccn2)nc2ccc(C(=O)NCc3ccc(F)cc3)c(O)c2c1=O,Non-toxic
8,Cn1c(Cc2ccc([N+](=O)[O-])cc2)nc2ccc(C(=O)NCc3ccc(F)cc3)c(O)c2c1=O,Non-toxic
9,Cn1c(-c2cccs2)nc2ccc(C(=O)NCc3ccc(F)cc3)c(O)c2c1=O,Non-toxic
10,Cn1c(-c2ccc(F)cc2)nc2ccc(C(=O)NCc3ccc(F)cc3)c(O)c2c1=O,Non-toxic
11,COc1c(C(=O)NCc2ccc(F)cc2)ccc2c1C(=O)N(C)C(Cc1ccc([N+](=O)[O-])cc1)N2 (centres undefined),Non-toxic
12,COc1c(C(=O)NCc2ccc(F)cc2)ccc2nc(-c3ccco3)n(C)c(=O)c12,Non-toxic
13,CCCCC1Nc2ccc(C(=O)NCc3ccc(F)cc3)c(OC)c2C(=O)N1C (centres undefined),Non-toxic
14,COc1c(C(=O)NCc2ccc(F)cc2)ccc2c1C(=O)N(C)C(c1ccccn1)N2 (centres undefined),Non-toxic
15,COc1c(C(=O)NCc2ccc(F)cc2)ccc2c1C(=O)N(C)C(c1ccc([N+](=O)[O-])cc1)N2 (centres undefined),Non-toxic
16,COc1c(C(=O)NCc2ccc(F)cc2)ccc2c1C(=O)N(C)C(c1cccs1)N2 (centres undefined),Non-toxic
17,COc1c(C(=O)NCc2ccc(F)cc2)ccc2nc(-c3ccc(F)cc3)n(C)c(=O)c12,Non-toxic
18,Cn1c(-c2ccc([N+](=O)[O-])cc2)nc2ccc(C(=O)NCc3ccc(F)cc3)c(O)c2c1=O,Non-toxic
19,COc1c(C(=O)NCc2ccc(F)cc2)ccc2c1C(=O)N(C)C(c1ccco1)N2 (centres undefined),Non-toxic
20,COc1c(C(=O)NCc2ccc(F)cc2)ccc2c1C(=O)N(C)C(c1ccc(F)cc1)N2 (centres undefined),Non-toxic
21,Cn1c(-c2ccco2)nc2ccc(C(=O)NCc3ccc(F)cc3)c(O)c2c1=O,Non-toxic
22,Cn1c(Cc2ccc(F)cc2)nc2ccc(C(=O)NCc3ccc(F)cc3)c(O)c2c1=O,Non-toxic
23,COc1c(C(=O)NCc2ccc(F)cc2)ccc2nc(-c3cccs3)n(C)c(=O)c12,Non-toxic
24,COc1c(C(=O)NCc2ccc(F)cc2)ccc2nc(-c3ccccn3)n(C)c(=O)c12,Non-toxic

# Tested on: Tobacco mosaic virus
# Experiment: In vivo antiviral activity against TMV assessed as curative effect at 500 ug/mL
# Assay type: functional
# Conditions: not given
row,Structure (SMILES),Activity [%]
1,COc1c(C(=O)NCc2ccc(F)cc2)ccc2nc(Cc3ccc(F)cc3)n(C)c(=O)c12,15.2
2,COc1c(C(=O)NCc2ccc(F)cc2)ccc2nc(Cc3ccc([N+](=O)[O-])cc3)n(C)c(=O)c12,0
3,Cn1c(Cc2ccc([N+](=O)[O-])cc2)nc2ccc(C(=O)NCc3ccc(F)cc3)c(O)c2c1=O,13.3
4,Cn1c(-c2cccs2)nc2ccc(C(=O)NCc3ccc(F)cc3)c(O)c2c1=O,10.9
5,NC(=O)c1ncn([C@@H]2O[C@H](CO)[C@@H](O)[C@H]2O)n1 [RIBAVIRIN],32.7
6,COc1c(C(=O)NCc2ccc(F)cc2)ccc2nc(-c3ccco3)n(C)c(=O)c12,8.9
7,COc1c(C(=O)NCc2ccc(F)cc2)ccc2c1C(=O)N(C)C(c1ccccn1)N2 (centres undefined),0
8,COc1c(C(=O)NCc2ccc(F)cc2)ccc2c1C(=O)N(C)C(c1ccc([N+](=O)[O-])cc1)N2 (centres undefined),15
9,COc1c(C(=O)NCc2ccc(F)cc2)ccc2c1C(=O)N(C)C(c1cccs1)N2 (centres undefined),0
10,COc1c(C(=O)NCc2ccc(F)cc2)ccc2nc(-c3ccc(F)cc3)n(C)c(=O)c12,8.2
11,COc1c(C(=O)NCc2ccc(F)cc2)ccc2c1C(=O)N(C)C(c1ccco1)N2 (centres undefined),0
12,COc1c(C(=O)NCc2ccc(F)cc2)ccc2c1C(=O)N(C)C(c1ccc(F)cc1)N2 (centres undefined),26.3
13,COc1c(C(=O)NCc2ccc(F)cc2)ccc2nc(-c3cccs3)n(C)c(=O)c12,9.4
14,COc1c(C(=O)NCc2ccc(F)cc2)ccc2nc(-c3ccccn3)n(C)c(=O)c12,17.6

# Tested on: Tobacco mosaic virus
# Experiment: In vivo antiviral activity against TMV assessed as protection effect at 500 ug/mL
# Assay type: functional
# Conditions: not given
row,Structure (SMILES),Activity [%]
1,COc1c(C(=O)NCc2ccc(F)cc2)ccc2nc(Cc3ccc(F)cc3)n(C)c(=O)c12,17.7
2,COc1c(C(=O)NCc2ccc(F)cc2)ccc2nc(Cc3ccc([N+](=O)[O-])cc3)n(C)c(=O)c12,12.4
3,Cn1c(Cc2ccc([N+](=O)[O-])cc2)nc2ccc(C(=O)NCc3ccc(F)cc3)c(O)c2c1=O,16.8
4,Cn1c(-c2cccs2)nc2ccc(C(=O)NCc3ccc(F)cc3)c(O)c2c1=O,9.8
5,NC(=O)c1ncn([C@@H]2O[C@H](CO)[C@@H](O)[C@H]2O)n1 [RIBAVIRIN],39.6
6,COc1c(C(=O)NCc2ccc(F)cc2)ccc2nc(-c3ccco3)n(C)c(=O)c12,11.7
7,COc1c(C(=O)NCc2ccc(F)cc2)ccc2c1C(=O)N(C)C(c1ccccn1)N2 (centres undefined),8.7
8,COc1c(C(=O)NCc2ccc(F)cc2)ccc2c1C(=O)N(C)C(c1ccc([N+](=O)[O-])cc1)N2 (centres undefined),20.3
9,COc1c(C(=O)NCc2ccc(F)cc2)ccc2c1C(=O)N(C)C(c1cccs1)N2 (centres undefined),5.4
10,COc1c(C(=O)NCc2ccc(F)cc2)ccc2nc(-c3ccc(F)cc3)n(C)c(=O)c12,7.4
11,COc1c(C(=O)NCc2ccc(F)cc2)ccc2c1C(=O)N(C)C(c1ccco1)N2 (centres undefined),0
12,COc1c(C(=O)NCc2ccc(F)cc2)ccc2c1C(=O)N(C)C(c1ccc(F)cc1)N2 (centres undefined),28.9
13,COc1c(C(=O)NCc2ccc(F)cc2)ccc2nc(-c3cccs3)n(C)c(=O)c12,12.7
14,COc1c(C(=O)NCc2ccc(F)cc2)ccc2nc(-c3ccccn3)n(C)c(=O)c12,19.5

# Tested on: Human immunodeficiency virus
# Experiment: Antiviral activity against HIV infected in human TZM-bl cells at 10 uM after 48 hrs by luciferase-based reporter gene assay
# Assay type: functional
# Conditions: Human immunodeficiency virus 1, TZM-bl
# Outline: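 TZM-bl cells seeded at 10^4 cells/well. Next day, compounds were added at 10 µM with AZT and MK-0518 reference controls, then pseudotyped HIV-1 was added (final DMSO 2%). Plates were incubated 48 h at 37 °C in humidified CO2. Steady-Glo substrate was added, cells lysed 20 min in the dark, and luciferase luminescence was read.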
row,Structure (SMILES),inhibition at 10 µM [%]
1,COc1c(C(=O)NCc2ccc(F)cc2)ccc2c1C(=O)N(C)C(Cc1ccc(F)cc1)N2 (centres undefined),15.6
2,COc1c(C(=O)NCc2ccc(F)cc2)ccc2nc(-c3ccc([N+](=O)[O-])cc3)n(C)c(=O)c12,-3.8
3,COc1c(C(=O)NCc2ccc(F)cc2)ccc2nc(Cc3ccc(F)cc3)n(C)c(=O)c12,-27.4
4,CCCCc1nc2ccc(C(=O)NCc3ccc(F)cc3)c(OC)c2c(=O)n1C,19.1
5,CCCCc1nc2ccc(C(=O)NCc3ccc(F)cc3)c(O)c2c(=O)n1C,2.4
6,COc1c(C(=O)NCc2ccc(F)cc2)ccc2nc(Cc3ccc([N+](=O)[O-])cc3)n(C)c(=O)c12,-33.8
7,Cn1c(-c2ccccn2)nc2ccc(C(=O)NCc3ccc(F)cc3)c(O)c2c1=O,-11
8,Cn1c(Cc2ccc([N+](=O)[O-])cc2)nc2ccc(C(=O)NCc3ccc(F)cc3)c(O)c2c1=O,29
9,Cn1c(-c2cccs2)nc2ccc(C(=O)NCc3ccc(F)cc3)c(O)c2c1=O,33.2
10,Cn1c(-c2ccc(F)cc2)nc2ccc(C(=O)NCc3ccc(F)cc3)c(O)c2c1=O,68.4
11,COc1c(C(=O)NCc2ccc(F)cc2)ccc2c1C(=O)N(C)C(Cc1ccc([N+](=O)[O-])cc1)N2 (centres undefined),-17.7
12,COc1c(C(=O)NCc2ccc(F)cc2)ccc2nc(-c3ccco3)n(C)c(=O)c12,1.6
13,CCCCC1Nc2ccc(C(=O)NCc3ccc(F)cc3)c(OC)c2C(=O)N1C (centres undefined),3.2
14,Cc1nnc(C(=O)NC(C)(C)c2nc(C(=O)NCc3ccc(F)cc3)c(O)c(=O)n2C)o1 [RALTEGRAVIR],95.2
15,COc1c(C(=O)NCc2ccc(F)cc2)ccc2c1C(=O)N(C)C(c1ccccn1)N2 (centres undefined),9.9
16,COc1c(C(=O)NCc2ccc(F)cc2)ccc2c1C(=O)N(C)C(c1ccc([N+](=O)[O-])cc1)N2 (centres undefined),64.9
17,COc1c(C(=O)NCc2ccc(F)cc2)ccc2c1C(=O)N(C)C(c1cccs1)N2 (centres undefined),17.5
18,COc1c(C(=O)NCc2ccc(F)cc2)ccc2nc(-c3ccc(F)cc3)n(C)c(=O)c12,27.6
19,Cn1c(-c2ccc([N+](=O)[O-])cc2)nc2ccc(C(=O)NCc3ccc(F)cc3)c(O)c2c1=O,77.5
20,COc1c(C(=O)NCc2ccc(F)cc2)ccc2c1C(=O)N(C)C(c1ccco1)N2 (centres undefined),8.1
21,Cc1cn([C@H]2C[C@H](N=[N+]=[N-])[C@@H](CO)O2)c(=O)[nH]c1=O [ZIDOVUDINE],98.1
22,COc1c(C(=O)NCc2ccc(F)cc2)ccc2c1C(=O)N(C)C(c1ccc(F)cc1)N2 (centres undefined),31
23,Cn1c(-c2ccco2)nc2ccc(C(=O)NCc3ccc(F)cc3)c(O)c2c1=O,-9.2
24,Cn1c(Cc2ccc(F)cc2)nc2ccc(C(=O)NCc3ccc(F)cc3)c(O)c2c1=O,49.5
25,COc1c(C(=O)NCc2ccc(F)cc2)ccc2nc(-c3cccs3)n(C)c(=O)c12,25.1
26,COc1c(C(=O)NCc2ccc(F)cc2)ccc2nc(-c3ccccn3)n(C)c(=O)c12,44.6

# Tested on: Tobacco mosaic virus
# Experiment: In vitro antiviral activity against TMV assessed as inhibition rate at 500 ug/mL
# Assay type: functional
# Conditions: not given
row,Structure (SMILES),inhibition at 500 µg/mL [%]
1,COc1c(C(=O)NCc2ccc(F)cc2)ccc2nc(Cc3ccc(F)cc3)n(C)c(=O)c12,21.2
2,Cn1c(Cc2ccc([N+](=O)[O-])cc2)nc2ccc(C(=O)NCc3ccc(F)cc3)c(O)c2c1=O,18.4
3,Cn1c(-c2cccs2)nc2ccc(C(=O)NCc3ccc(F)cc3)c(O)c2c1=O,14.5
4,NC(=O)c1ncn([C@@H]2O[C@H](CO)[C@@H](O)[C@H]2O)n1 [RIBAVIRIN],38.5
5,COc1c(C(=O)NCc2ccc(F)cc2)ccc2nc(-c3ccco3)n(C)c(=O)c12,10
6,COc1c(C(=O)NCc2ccc(F)cc2)ccc2c1C(=O)N(C)C(c1ccccn1)N2 (centres undefined),0
7,COc1c(C(=O)NCc2ccc(F)cc2)ccc2c1C(=O)N(C)C(c1ccc([N+](=O)[O-])cc1)N2 (centres undefined),19.5
8,COc1c(C(=O)NCc2ccc(F)cc2)ccc2c1C(=O)N(C)C(c1cccs1)N2 (centres undefined),16.3
9,COc1c(C(=O)NCc2ccc(F)cc2)ccc2c1C(=O)N(C)C(c1ccco1)N2 (centres undefined),7.5
10,COc1c(C(=O)NCc2ccc(F)cc2)ccc2c1C(=O)N(C)C(c1ccc(F)cc1)N2 (centres undefined),24.2
11,COc1c(C(=O)NCc2ccc(F)cc2)ccc2nc(-c3cccs3)n(C)c(=O)c12,0
12,COc1c(C(=O)NCc2ccc(F)cc2)ccc2nc(-c3ccccn3)n(C)c(=O)c12,21.3

# Tested on: Tobacco mosaic virus
# Experiment: In vivo antiviral activity against TMV assessed as viral inactivation effect at 500 ug/mL
# Assay type: functional
# Conditions: not given
row,Structure (SMILES),Activity [%]
1,COc1c(C(=O)NCc2ccc(F)cc2)ccc2nc(Cc3ccc(F)cc3)n(C)c(=O)c12,10.6
2,COc1c(C(=O)NCc2ccc(F)cc2)ccc2nc(Cc3ccc([N+](=O)[O-])cc3)n(C)c(=O)c12,0
3,Cn1c(Cc2ccc([N+](=O)[O-])cc2)nc2ccc(C(=O)NCc3ccc(F)cc3)c(O)c2c1=O,12.7
4,Cn1c(-c2cccs2)nc2ccc(C(=O)NCc3ccc(F)cc3)c(O)c2c1=O,8.2
5,NC(=O)c1ncn([C@@H]2O[C@H](CO)[C@@H](O)[C@H]2O)n1 [RIBAVIRIN],34.2
6,COc1c(C(=O)NCc2ccc(F)cc2)ccc2nc(-c3ccco3)n(C)c(=O)c12,0
7,COc1c(C(=O)NCc2ccc(F)cc2)ccc2c1C(=O)N(C)C(c1ccccn1)N2 (centres undefined),15.2
8,COc1c(C(=O)NCc2ccc(F)cc2)ccc2c1C(=O)N(C)C(c1ccc([N+](=O)[O-])cc1)N2 (centres undefined),18.9
9,COc1c(C(=O)NCc2ccc(F)cc2)ccc2c1C(=O)N(C)C(c1cccs1)N2 (centres undefined),13.7
10,COc1c(C(=O)NCc2ccc(F)cc2)ccc2nc(-c3ccc(F)cc3)n(C)c(=O)c12,13.3
11,COc1c(C(=O)NCc2ccc(F)cc2)ccc2c1C(=O)N(C)C(c1ccco1)N2 (centres undefined),8.2
12,COc1c(C(=O)NCc2ccc(F)cc2)ccc2c1C(=O)N(C)C(c1ccc(F)cc1)N2 (centres undefined),30.4
13,COc1c(C(=O)NCc2ccc(F)cc2)ccc2nc(-c3cccs3)n(C)c(=O)c12,20.4
14,COc1c(C(=O)NCc2ccc(F)cc2)ccc2nc(-c3ccccn3)n(C)c(=O)c12,29.4
